Measurements from paper PMC10427982 (eBioMedicine, 2023).
Marks after values point to notes of the source that are not given here.

Legend:
[1] = Multisite microdialysis pharmacokinetics after molnupiravir; format: in vivo, rat
In short: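 Pregnant Sprague–Dawley rats at gestation day 16 (300 ± 50 g), fasted 12 h and anaesthetised with urethane 1 g/kg i.p. Test compound in normal saline given alone via femoral vein catheter. Unbound drug and metabolite sampled by microdialysis in jugular vein, fetus, placenta and amniotic fluid, perfused with citrate-dextrose solution. Dialysates every 20 min over 6 h, UHPLC-MS/MS. Ratios taken as AUC quotients ×100%. n = 6, mean ± SEM.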

[2] = Multisite microdialysis pharmacokinetics after molnupiravir; format: in vivo, rat; remark: listed apart in the source
In short: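 Pregnant Sprague–Dawley rats (gestation day 16, 300 ± 50 g), fasted 12 h, under urethane anaesthesia (1 g/kg i.p.). Test compound in normal saline, with the ENT inhibitor in 10% DMSO/90% PEG-400, given together via the femoral vein. Microdialysis probes sit in the jugular vein, fetus, placenta and amniotic fluid, perfused with ACD solution. Dialysates are collected every 20 min for 6 h and assayed by UHPLC-MS/MS. n = 6, mean ± SEM.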

[3] = animal models; cited from earlier work
[4] = cited from earlier work
[5] = single and multiple doses; cited from earlier work
[6] = lactating rats administered molnupiravir; cited from earlier work
human ENT1 = conditions: cited from earlier work
human ENT2 = conditions: cited from earlier work
[7] = after remdesivir 30 mg/kg i.v.; cited from earlier work
[8] = system: human airway epithelial cells (HAE); conditions: cited from earlier work
[9] = blood, molnupiravir 100 mg/kg i.v. alone
[10] = female, Sprague-Dawley, rat, amniotic fluid dialysate, iv, 100 mg/kg
[11] = female, Sprague-Dawley, rat, blood dialysate, iv, 100 mg/kg
[12] = female, Sprague-Dawley, rat, fetus dialysate, iv, 100 mg/kg
[13] = female, Sprague-Dawley, rat, placenta dialysate, iv, 100 mg/kg
[14] = female, Sprague-Dawley, rat, amniotic fluid, iv, 100 mg/kg, with NBMPR (ENT inhibitor) 10 mg/kg i.v., co-administered
[15] = female, Sprague-Dawley, rat, blood, iv, 100 mg/kg, with NBMPR (ENT inhibitor) 10 mg/kg i.v., co-administered
[16] = female, Sprague-Dawley, rat, fetus, iv, 100 mg/kg, with NBMPR (ENT inhibitor) 10 mg/kg i.v., co-administered
[17] = female, Sprague-Dawley, rat, placenta, iv, 100 mg/kg, with NBMPR (ENT inhibitor) 10 mg/kg i.v., co-administered
[18] = placenta, + NBMPR 10 mg/kg i.v.
[19] = amniotic fluid, molnupiravir 100 mg/kg i.v. alone
[20] = fetus, molnupiravir 100 mg/kg i.v. alone
[21] = placenta, molnupiravir 100 mg/kg i.v. alone
[22] = amniotic fluid, + NBMPR 10 mg/kg i.v.

Q: Which “Time up to which detected” value ([1]; blood, molnupiravir 100 mg/kg i.v.) does the source give for `CC(C)C(=O)OC[C@H]1O[C@@H](n2ccc(NO)nc2=O)[C@H](O)[C@@H]1O` [Molnupiravir] here?
A: up to 200 min

Q: What about the CL [1, 9] of the same compound?
A: 1.313 ± 0.179 L/h/kg

Q: And the “Time for the maximum concentration in the conceptus” value ([1]; conceptus, molnupiravir 100 mg/kg i.v.)?
A: approximately 40 min

Q: And the Kp ([1]; female, Sprague-Dawley, rat, amniotic fluid (relative to blood), iv, 100 mg/kg)?
A: 0.05 ± 0.01

Q: What about the concentration at 60 min ([1]; female, Sprague-Dawley, rat, amniotic fluid dialysate, intravenous, 100 mg/kg) of the same compound?
A: 0.00148 µg/mL

Q: And the AUC(0-inf) [1, 10]?
A: 4.66 µg·h/mL

Q: What about the Cmax [1, 10] of the same compound?
A: 2.11 ± 0.38 µg/mL

Q: What about the half-life [1, 10] of the same compound?
A: 13.8 ± 2.88 h

Q: And the MRT ([1]; female, Sprague-Dawley, rat, amniotic fluid, iv, 100 mg/kg)?
A: 1.73 h

Q: And the concentration at 140 min ([1]; female, Sprague-Dawley, rat, blood dialysate, intravenous, 100 mg/kg)?
A: 0.0182 µg/mL

Q: And the AUC(0-inf) [1, 11]?
A: 61.6 µg·h/mL

Q: What about the Cmax [1, 11] of the same compound?
A: 219 ± 42.3 µg/mL

Q: What about the half-life [1, 11] of the same compound?
A: 0.183 ± 0.0333 h

Q: And the MRT ([1]; female, Sprague-Dawley, rat, blood, iv, 100 mg/kg)?
A: 0.267 h

Q: And the Kp ([1]; female, Sprague-Dawley, rat, fetus (relative to blood), iv, 100 mg/kg)?
A: 0.03 ± 0.01

Q: And the concentration at 140 min ([1]; female, Sprague-Dawley, rat, fetus dialysate, intravenous, 100 mg/kg)?
A: 0.00302 µg/mL

Q: And the AUC(0-inf) [1, 12]?
A: 3.31 µg·h/mL

Q: What about the Cmax [1, 12] of the same compound?
A: 3.54 ± 1.32 µg/mL

Q: What about the half-life [1, 12] of the same compound?
A: 0.483 ± 0.0833 h

Q: What about the MRT ([1]; female, Sprague-Dawley, rat, fetus, iv, 100 mg/kg) of the same compound?
A: 0.7 h

Q: And the Kp ([1]; female, Sprague-Dawley, rat, placenta (relative to blood), iv, 100 mg/kg)?
A: 0.02 ± 0.009

Q: What about the concentration at 80 min ([1]; female, Sprague-Dawley, rat, placenta dialysate, intravenous, 100 mg/kg) of the same compound?
A: 0.0151 µg/mL

Q: What about the AUC(0-inf) [1, 13] of the same compound?
A: 2.42 µg·h/mL

Q: What about the Cmax [1, 13] of the same compound?
A: 2.56 ± 0.73 µg/mL

Q: And the half-life [1, 13]?
A: 1 ± 0.417 h

Q: And the MRT ([1]; female, Sprague-Dawley, rat, placenta, iv, 100 mg/kg)?
A: 1.17 h

Q: What about the “Time within which metabolized to NHC” value ([1]; molnupiravir 100 mg/kg i.v.) of the same compound?
A: ≤ 20 min

Q: What about the AUC(0-inf) [2, 14] of the same compound?
A: 2.77 µg·h/mL

Q: And the Cmax [2, 14]?
A: 2.14 ± 0.64 µg/mL

Q: What about the MRT [2, 14] of the same compound?
A: 1.47 h

Q: And the half-life [2, 14]?
A: 3.12 ± 0.833 h

Q: What about the AUC(0-inf) [2, 15] of the same compound?
A: 49.6 µg·h/mL

Q: What about the Cmax [2, 15] of the same compound?
A: 261 ± 111 µg/mL

Q: And the MRT [2, 15]?
A: 0.283 h

Q: What about the clearance [2, 15] of the same compound?
A: 3.55 ± 1.35 L/h/kg

Q: What about the half-life [2, 15] of the same compound?
A: 0.2 ± 0.0167 h

Q: And the AUC(0-inf) [2, 16]?
A: 1.65 µg·h/mL

Q: And the Cmax [2, 16]?
A: 2.41 ± 0.18 µg/mL

Q: And the MRT [2, 16]?
A: 0.833 h

Q: And the half-life [2, 16]?
A: 0.433 ± 0.1 h

Q: And the AUC(0-inf) [2, 17]?
A: 1.88 µg·h/mL

Q: What about the Cmax [2, 17] of the same compound?
A: 1.02 ± 0.19 µg/mL

Q: And the half-life [2, 17]?
A: 3 ± 1.42 h

Q: What about the MRT [2, 18] of the same compound?
A: 3.95 ± 1.48 h

Q: And the “Increase of the bioavailability of NHC” value [3]?
A: more than 90%

Q: What about the “Fetal finding at lower dose” value ([4]; 500 mg/kg) of the same compound?
A: decreased fetal body weight

Q: What about the “Fetal finding at high dose” value ([4]; 1000 mg/kg) of the same compound?
A: internal and skeletal malformations of the fetus

Q: What about the “NOAEL for maternal and developmental toxicity” value [4] of the same compound?
A: 250 mg/kg

Q: And the “Finding at doses eight times the normal dose / expected exposure” value ([4]; pregnant rat model)?
A: developmental toxicity

Q: What does the source list for `O=c1nc(NO)ccn1[C@@H]1O[C@H](CO)[C@@H](O)[C@H]1O` [NHC, β-D-N4-hydroxycytidine]?
A: Concentration in dialysate sample (representative chromatogram) ([1]; amniotic fluid dialysate, 60 min after administration): 0.01005 µg/mL; AUCtissue/AUCblood (biodistribution ratio) [1, 19]: 0.19 ± 0.03; Cmax [1, 19]: 4.78 ± 0.83 ^b μg/mL; MRT [1, 19]: 2.82 ± 0.13 h; Tmax [1, 19]: 150 ± 33 min; t1/2 [1, 19]: 148 ± 52 ^b min; Concentration in dialysate sample (representative chromatogram) ([1]; blood dialysate, 140 min after molnupiravir 100 mg/kg i.v.): 0.96 µg/mL; Cmax [1, 9]: 116.5 ± 3.87 µg/mL; MRT [1, 9]: 0.95 ± 0.1 h; Tmax [1, 9]: 40 min; t1/2 [1, 9]: 45 ± 5 min; Time post-administration until which detected ([1]; dialysates of all organs): 360 min; Concentration in dialysate sample (representative chromatogram) ([1]; fetus dialysate, collected at 140 min): 0.185 µg/mL; AUCtissue/AUCblood (biodistribution ratio) [1, 20]: 0.29 ± 0.11; Cmax [1, 20]: 7.20 ± 2.10 ^b μg/mL; MRT [1, 20]: 2.62 ± 0.167 h; Tmax [1, 20]: 123 ± 11 ^b min; t1/2 [1, 20]: 492 ± 305 ^b min; Concentration in dialysate sample (representative chromatogram) ([1]; placenta dialysate, 80 min after administration): 0.1262 µg/mL; AUCtissue/AUCblood (biodistribution ratio) [1, 21]: 0.09 ± 0.01; Cmax [1, 21]: 2.98 ± 0.42 ^b μg/mL; MRT [1, 21]: 2.6 ± 0.167 h; Tmax [1, 21]: 90 ± 16 min; t1/2 [1, 21]: 138 ± 18 ^b min; Transfer ratio across the blood-placenta barrier ([1]; range over fetus, placenta, amniotic fluid): 9–29%; AUCtissue/AUCblood (biodistribution ratio) [2, 22]: 0.19 ± 0.05; Cmax [2, 22]: 4.21 ± 0.44 ^d μg/mL; MRT [2, 22]: 4.9 ± 1.28 h; Tmax [2, 22]: 100 ± 14 ^d min; t1/2 [2, 22]: 181 ± 56 ^d min; Cmax ([2]; blood, + NBMPR 10 mg/kg i.v.): 97.26 ± 24.95 µg/mL; MRT ([2]; blood, + NBMPR 10 mg/kg i.v.): 0.933 ± 0.1 h; t1/2 ([2]; blood, + NBMPR 10 mg/kg i.v.): 66 ± 3 min; AUCtissue/AUCblood (biodistribution ratio) ([2]; fetus, + NBMPR 10 mg/kg i.v.): 0.27 ± 0.07; Cmax ([2]; fetus, + NBMPR 10 mg/kg i.v.): 4.69 ± 1.92 ^d μg/mL; MRT ([2]; fetus, + NBMPR 10 mg/kg i.v.): 12.7 ± 4.25 h; Tmax ([2]; fetus, + NBMPR 10 mg/kg i.v.): 93 ± 16 ^d min; t1/2 ([2]; fetus, + NBMPR 10 mg/kg i.v.): 507 ± 178 ^d min; AUCtissue/AUCblood (biodistribution ratio) [2, 18]: 0.14 ± 0.06; Cmax [2, 18]: 2.95 ± 0.97 ^d μg/mL; MRT [2, 18]: 4.18 ± 1.08 h; Tmax [2, 18]: 106 ± 12 ^d min; t1/2 [2, 18]: 157 ± 56 ^d min; Bioavailability [3]: poor bioavailability; Median Tmax in plasma [5]: 1 h; Detection in plasma of nursing pups [6]: can be detected; Interaction with transporter (human ENT1): interacts; Interaction with transporter (human ENT2): interacts

Q: What does the source list for `N#C[C@@]1(c2ccc3c(N)ncnn23)O[C@H](CO)[C@@H](O)[C@H]1O` [GS-441524]?
A: Transfer ratio from mother to amniotic fluid [7]: 0.71 ± 0.19; Transfer ratio from mother to fetus [7]: 0.51 ± 0.18; Transfer ratio from mother to placenta [7]: 0.35 ± 0.09; EC50 [8]: 0.18 µM
